Where “and” joins values, the source holds several entries; their conditions need not be identical. Identical values can stand only once.
Legend:
[1] = test system: alveolar epithelial type II cells; conditions: cited from earlier work
[2] = Pharmacokinetics Part 1, single oral dose, plasma and urine; format: in vivo, homo sapiens
Procedure, shortened: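 Healthy adults (men and women of non-child-bearing potential) got one oral dose of test compound (7, 20 or 40 mg; 6 per cohort) or placebo. Plasma was sampled pre-dose, at 15 and 30 min, and at 1–48 h (72 h at 40 mg only). Urine was collected over 0–72 h intervals. Analysis was LC-MS/MS after protein precipitation (plasma 1.00–6000 nmol/L). t½ = ln(2)/λz. Dose proportionality was assessed graphically and by power model.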

[3] = Pharmacokinetics Part 2, once daily oral dosing, plasma and urine; format: in vivo, homo sapiens
Procedure, shortened: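 Oral test compound or placebo was given once each morning at 5, 15 or 20 mg on day 1 and days 3–16. Plasma was sampled over 48 h after the day 1 dose and after the day 16 dose, with troughs pre-dose on days 4, 5, 6, 9 and 12. Urine was collected in intervals on days 1 and 16. Quantitation was by LC-MS/MS after protein precipitation.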

[4] = Human PK, dose-to-man and exposure predictions; conditions: 15 mg once daily
[5] = test system: osteocalcin; experiment: Serum bone turnover biomarker osteocalcin; format: in vivo, homo sapiens
Procedure, shortened: (§1)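 Participants got test compound (5, 15 or 20 mg) or placebo once daily on day 1 and days 3–16. Serum was drawn at screening and pre-dose on days 1, 5, 7, 12 and 16, and on days 22 (±1) and 45 (±2), at the same time as baseline. CTX-1, P1NP and osteocalcin were measured by electrochemiluminescence immunoassay and BSAP by sandwich ELISA. Results are percent change from baseline versus pooled placebo.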

[6] = test system: lung collagen deposition; conditions: cited from earlier work
[7] = test system: BSAP; experiment: Serum bone turnover biomarker BSAP; format: in vivo, homo sapiens
Procedure, shortened: as §1

[8] = test system: AXIN2 mRNA; experiment: Target engagement: AXIN2 mRNA; format: in vivo, homo sapiens; conditions: hair follicle
Procedure, shortened: (§2)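 Hair follicles (2 mm micropunch) and skin biopsies (4 mm) were taken from the lower back of the head on day −1 and on day 16, 8 ± 2 h after the last of 14 consecutive once-daily doses. AXIN2 mRNA was measured by qRT-PCR and normalized to the geometric mean of HPRT1, IPO8 and POLR2A. Fold change from baseline was calculated by 2^−ΔΔCt, versus 8 pooled placebo participants.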

[9] = test system: P1NP; experiment: Serum bone turnover biomarker P1NP; format: in vivo, homo sapiens; conditions: 15 mg QD for 14 days
Procedure, shortened: as §1

[10] = Phase 1 Part 1; format: in vivo, homo sapiens
Procedure, shortened: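 Healthy adults were randomized to one oral dose of test compound (7, 20 or 40 mg; 6 active, 2 placebo per cohort), with a sentinel pair per cohort. Participants stayed in the unit ≥72 h post-dose, with follow-up at 6 ± 1 day. Adverse events were graded by CTCAE, and relatedness was assessed by the investigator. Placebo participants were pooled across cohorts.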

[11] = test system: AXIN2 mRNA; experiment: Target engagement: AXIN2 mRNA; format: in vivo, homo sapiens; conditions: skin
Procedure, shortened: as §2

[12] = test system: Wnt16; experiment: Serum high-throughput proteomics; format: in vivo, homo sapiens; conditions: study day 16
[13] = test system: Wnt7a; experiment: Serum high-throughput proteomics; format: in vivo, homo sapiens; conditions: study day 16, 5, 15, 20 mg
[14] = Phase 1 Part 2; format: in vivo, homo sapiens
Procedure, shortened: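 Healthy adults got test compound (5, 15 or 20 mg) or placebo once daily on day 1 and days 3–16. The first cohort had 6 active and 2 placebo; later cohorts had 8 active and 3 placebo, each starting with a 2:1 sentinel group. Participants were discharged day 19, with follow-up 6 ± 1 and 29 ± 2 days after the last dose. Events were graded by CTCAE, with investigator-assessed relatedness. Placebo was pooled.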

[15] = test system: CTX-1; experiment: Serum bone turnover biomarker CTX-1; format: in vivo, homo sapiens
Procedure, shortened: as §1

[16] = all dose levels, after 14 consecutive days of dosing

## Cc1cc(-c2nccc3c2ccn3CC(=O)Nc2ccc(-c3cnccn3)cn2)ccn1 [AZD5055]
[1]
  differentiation of alveolar epithelial type II cells into alveolar type I cells: increasing differentiation of alveolar epithelial type II cells into alveolar type I cells
[2]; after a single dose, across dose cohorts
  mean terminal elimination half-life: 10 to 11 h
[2]; oral, across dose cohorts
  median time to maximum plasma concentration (tmax): 1 to 1.5 h
[2]; single doses 7-40 mg
  Dose proportionality (power-model approach): behaves dose-proportionally
[3]; after 14 consecutive days of once daily treatment, 5-20 mg
  Dose proportionality of systemic exposure: increased in a dose-proportional manner
[3]; following repeated once daily dosing
  mean terminal half-life: 12 to 17 h
[3]; in vivo
  AZD5055 dose excreted unchanged in urine: Approximately 3%
  mean renal clearance: 0.2 to 0.3 L/h
[3]; once daily dosing
  Steady state conditions in plasma reached: ≤ 5 doses
  accumulation ratio: ≤ 2
[4]
  predicted continuous inhibition of Porcupine across the dosing interval: > 75%
[4]; 3-fold in vitro IC50
  predicted trough AZD5055 concentration: 0.023 µmol/L
[5]; 15 and 20 mg doses
  serum osteocalcin levels: reductions
[5]; lower doses
  serum osteocalcin levels vs placebo: comparable to those in the placebo group
[6]
  collagen deposition in the lungs: reduced collagen deposition in the lungs
[7]; 20 mg dose
  serum BSAP levels: reductions
[7]; lower doses
  serum BSAP levels vs placebo: comparable to those in the placebo group
[8]; 15 and 20 mg cohorts
  reduction of median AXIN2 mRNA levels: 50%–60%
[8]; [16]
  AXIN2 mRNA expression vs placebo-treated participants: significantly reduced from baseline
[9]
  estimated decrease in serum P1NP compared with the placebo group: 56.3%
[10]; Part 1, 7 mg
  Participants with at least one TEAE: 2 (33.3%) n (%)
[10]; Part 1, 20 mg
  Participants with a grade 2 TEAE of nsVT: One
  Participants with at least one TEAE: 1 (16.7%) n (%)
[10]; Part 1, 40 mg
  Participants with at least one TEAE: 1 (16.7%) n (%)
[10]; Part 1 SAD pooled, N=18
  Any TEAEs possibly related to the IMP (as assessed by investigator): 3 (16.7%) n (%)
[10]; Part 1 SAD pooled, n=18
  Abdominal pain upper: 1 (5.6) n (%)
  Application site scab: 1 (5.6) n (%)
  Cardiac disorders: 1 (5.6) n (%)
  Coronavirus infection: 0 n (%)
  Cough: 0 n (%)
  Dermatitis contact: 0 n (%)
  Dizziness: 1 (5.6) n (%)
  Dysgeusia: 0 n (%)
  Epistaxis: 0 n (%)
  Erythema: 0 n (%)
  Folliculitis: 0 n (%)
  Gastrointestinal disorders: 1 (5.6) n (%)
  General disorders and administration site conditions: 2 (11.1) n (%)
  Headache: 0 n (%)
  Infections and infestations: 0 n (%)
  Injury, poisoning and procedural complications: 0 n (%)
  Limb injury: 0 n (%)
  Medical device site dermatitis: 1 (5.6) n (%)
  Nasal discomfort: 0 n (%)
  Nausea: 1 (5.6) n (%)
  Nervous system disorders: 1 (5.6) n (%)
  Participants with ≥1 TEAE: 4 (22.2%) n (%) and 4 (22.2) n (%)
  Participants with ≥1 TEAE leading to discontinuation of investigational product: 0 n (%)
  Participants with ≥1 TEAE of grade 1 severity: 4 (22.2) n (%)
  Participants with ≥1 TEAE of grade 2 severity: 0 n (%)
  Participants with ≥1 TEAE of grade 3 severity: 0 n (%)
  Participants with ≥1 TESAE: 0 n (%)
  Photophobia: 0 n (%)
  Post procedural erythema: 0 n (%)
  Post procedural inflammation: 0 n (%)
  Procedural pain: 0 n (%)
  Respiratory, thoracic and mediastinal disorders: 1 (5.6) n (%)
  Sensation of foreign body: 0 n (%)
  Skin abrasion: 0 n (%)
  Skin and subcutaneous tissue disorders: 0 n (%)
  Suture rupture: 0 n (%)
  Ventricular tachycardia: 1 (5.6) n (%)
  Vessel puncture site haematoma: 0 n (%)
  Vision blurred: 0 n (%)
  Vomiting: 1 (5.6) n (%)
  Wheezing: 1 (5.6) n (%)
[10]; Parts 1 and 2
  Deaths, SAEs, AEs of CTCAE grade 3 or higher: No deaths, serious adverse events (SAEs) or AEs of CTCAE grade 3 or higher were reported
  Participants with a TEAE of nsVT during the study: Three
  clinical laboratory results, vital signs, physical examinations, ECGs, oxygen saturation: no clinically significant changes
[10]; both study parts
  Overall safety and tolerability: safe and well tolerated
[11]; 15 and 20 mg cohorts
  reduction of median AXIN2 mRNA levels: 50%–60%
[11]; [16]
  AXIN2 mRNA expression vs placebo-treated participants: significantly reduced from baseline
[12]
  Serum Wnt16 levels: reduced on study day 16 at the 15 and 20 mg AZD5055 dose levels
[13]
  Serum Wnt7a levels: reduced on study day 16 for all AZD5055 dose levels evaluated
[14]; Part 2, 5 mg QD, N=8
  Any TEAE leading to discontinuation of IMP: 2 n (%)
[14]; Part 2, 15 mg QD, N=9
  Any TEAE leading to discontinuation of IMP: 1 n (%)
[14]; Part 2 MAD pooled, N=26
  Any TEAE possibly related to the IMP (as assessed by investigator): 7 (26.9%) n (%)
[14]; Part 2 MAD pooled, n=26
  Abdominal pain upper: 0 n (%)
  Application site scab: 0 n (%)
  Breath odor: 1 (3.8) n (%)
  Cardiac disorders: 2 (7.7) n (%)
  Coronavirus infection: 1 (3.8) n (%)
  Cough: 0 n (%)
  Dermatitis contact: 0 n (%)
  Dizziness: 0 n (%)
  Dysgeusia: 2 n (%) and 2 (7.7) n (%)
  Epistaxis: 1 (3.8) n (%)
  Erythema: 1 (3.8) n (%)
  Eye disorders: 2 (7.7) n (%)
  Folliculitis: 1 (3.8) n (%)
  Gastrointestinal disorders: 1 (3.8) n (%)
  General disorders and administration site conditions: 11 (42.3) n (%)
  Headache: 5 (19.2) n (%)
  Infections and infestations: 2 (7.7) n (%)
  Injury, poisoning and procedural complications: 5 (19.2) n (%)
  Limb injury: 1 (3.8) n (%)
  Medical device site dermatitis: 11 (42.3) n (%)
  Nasal discomfort: 1 (3.8) n (%)
  Nausea: 0 n (%)
  Nervous system disorders: 7 (26.9) n (%)
  Participants with ≥1 TEAE: 21 (80.8%) n (%) and 21 (80.8) n (%)
  Participants with ≥1 TEAE of grade 1 severity: 16 (61.5%) n (%) and 16 (61.5) n (%)
  Participants with ≥1 TEAE of grade 2 severity: 5 (19.2%) n (%) and 5 (19.2) n (%)
  Participants with ≥1 TEAE of grade 3 severity: 0 n (%)
  Participants with ≥1 TESAE: 0 n (%)
  Photophobia: 1 (3.8) n (%)
  Post procedural erythema: 1 (3.8) n (%)
  Post procedural inflammation: 1 (3.8) n (%)
  Procedural pain: 2 (7.7) n (%)
  Respiratory, thoracic and mediastinal disorders: 2 (7.7) n (%)
  Sensation of foreign body: 1 (3.8) n (%)
  Skin abrasion: 1 (3.8) n (%)
  Skin and subcutaneous tissue disorders: 1 (3.8) n (%)
  Suture rupture: 0 n (%)
  Ventricular tachycardia: 2 (7.7) n (%)
  Vessel puncture site haematoma: 0 n (%)
  Vision blurred: 1 (3.8) n (%)
  Vomiting: 0 n (%)
  Wheezing: 0 n (%)
[15]; 15 mg QD for 14 days
  estimated increase in serum CTX-1 compared with the placebo group: 17.5%
[15]; 20 mg QD for 14 days
  estimated increase in serum CTX-1 compared with the placebo group: 32.8%

— article PMC12177174 (iScience, 2025)
